Laboratory results reported in ChEMBL document CHEMBL1125553, “Bioisosteric replacement of the alpha-amino carboxylic acid functionality in 2-amino-5-phosphonopentanoic acid yields unique 3,4-diamino-3-cyclobutene-1,2-dione containing NMDA antagonists” (J Med Chem, 1992).

What was measured:
Glutamate NMDA receptor [1] = experiment: Inhibition of [3H]CPP binding to rat N-methyl-D-aspartate glutamate receptor; format: protein-complex assay
Outline: (§1)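 Rat brain crude synaptic membranes treated with 0.04% Triton X-100 and stored frozen at -70 °C. Before use they were thawed, washed once in Tris HCl buffer and resuspended at 0.3–0.5 mg protein/mL (Lowry). NMDA receptor affinity was measured as displacement of [3H]CPP binding to these membranes.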

[2] = molecular target: T1, Glutamate receptor ionotropic, AMPA (Rattus norvegicus, UniProt P19490+P19491+P19492+P19493); experiment: The compound was tested for its affinity against AMPA receptor in rats
[3] = molecular target: Glutamate receptor ionotropic, kainate; experiment: Compound was tested or its affinity against ionotropic glutamate receptor ionotropic kainate in rats
Mus musculus [4] = organism: Mus musculus; experiment: (§2) Effective dose against NMDA-induced lethality in male Swiss-albino mice; format: functional
[5] = molecular target: T2, Glutamate NMDA receptor (Rattus norvegicus) (UniProt P35439+Q00959+Q00960+Q00961+Q62645+Q8VHN2+Q9R1M7); experiment: The compound was tested for the inhibition of N-methyl-D-aspartate glutamate receptor in rats using [3H]-CPP as uM; details: concentration not given here
Outline: (§3)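 Rat brain crude synaptic membranes, Triton X-100 treated, frozen at -70 °C, thawed, washed once, resuspended in Tris HCl buffer at 0.3–0.5 mg protein/mL (Lowry). NMDA receptor affinity measured by displacement of [3H]CPP binding.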

Mus musculus [6] = organism: Mus musculus; experiment: as §2; format: ADME, organism-based; details: in vivo
[7] = molecular target: T2, Glutamate NMDA receptor (Rattus norvegicus); experiment: The compound was tested for its affinity against N-methyl-D-aspartate glutamate receptor in rats using [3H]CPP as uM; details: concentration not given here; outline: as §3
Glutamate NMDA receptor [8] = experiment: The compound was tested for its affinity against N-methyl-D-aspartate glutamate receptor in rats using [3H]CPP as radioligand; outline: as §1
Mus musculus [9] = organism: Mus musculus; experiment: Effective dose against NMDA-induced lethality in male Swiss-albino mice was determined at a concentration of 50 uM; format: organism-based; details: in vivo
Glutamate NMDA receptor [10] = experiment: Compound tested for affinity towards N-methyl-D-aspartate glutamate receptor by measuring their ability to displace [3H]TCP from rat brain
[11] = molecular target: T1, Glutamate receptor ionotropic, AMPA; experiment: Compound was tested or its affinity against AMPA receptor in rats
[12] = molecular target: T2, Glutamate NMDA receptor (Rattus norvegicus); experiment: The compound was tested for the inhibition of N-methyl-D-aspartate glutamate receptor in rats using [3H]CPP as uM; details: concentration not given here; outline: as §3
Rattus norvegicus = organism: Rattus norvegicus; experiment: Ability to displace [3H]TCP from rat brain; format: functional

With `NS(=O)(=O)c1cccc2c1c([N+](=O)[O-])cc1nc(O)c(O)nc12` [NBQX] as the compound, how does the IC50 (Glutamate NMDA receptor [1]) read?
The IC50 was greater than 10 µM.

`Nc1c(NCCn2oc(=O)[nH]c2=O)c(=O)c1=O` was tested. Which IC50 [2] did it give?
Its IC50 is greater than 100 µM.

What about the IC50 [3] of the same compound?
Its IC50 is greater than 100 µM.

And the IC50 (Glutamate NMDA receptor [1])?
The IC50 was 5.2 µM.

How did the ED50 (Mus musculus [4]) turn out when `NC(CCCCCP(=O)(O)O)C(=O)O` (stereo not drawn) [AP-7] was run?
Its ED50 is 38 mg/kg.

What about the IC50 (Glutamate NMDA receptor [1]) of the same compound?
Its IC50 is 0.39 µM.

`Nc1c(N(CC(=O)O)Cc2ccccc2)c(=O)c1=O` was tested. Which IC50 [2] did it give?
The IC50 was greater than 100 µM.

What about the IC50 [3] of the same compound?
Its IC50 is greater than 100 µM.

What about the inhibition [5] of the same compound?
The inhibition was 50%.

Which ED50 (Mus musculus [6]) does the source give for `Nc1c(NCCCCP(=O)(O)O)c(=O)c1=O` here?
The ED50 was greater than 30 mg/kg.

What about the inhibition [7] of the same compound?
The inhibition was 68%.

With `O=C(O)CCNc1c(O)c(=O)/c1=N\Cc1ccccc1` as the compound, how does the IC50 (Glutamate NMDA receptor [1]) read?
The IC50 was greater than 100 µM.

How did the IC50 (Glutamate NMDA receptor [1]) turn out when `C/N=c1\c(O)c(O)\c1=N/CCC(=O)O` was run?
Its IC50 is 20 µM.

Which results are given for `Nc1c(NCCCP(=O)(O)O)c(=O)c1=O`?
ED50 (Mus musculus [6]): > 100 mg/kg; IC50 (Glutamate NMDA receptor [8]): 2.6 µM

How did the ED50 (Mus musculus [6]) turn out when `Nc1c(NCCP(=O)(O)O)c(=O)c1=O` was run?
The ED50 was 29 mg/kg.

What about the IC50 (Glutamate NMDA receptor [8]) of the same compound?
The IC50 was 0.47 µM.

`N[C@@H](Cn1oc(=O)[nH]c1=O)C(=O)O` [QUISQUALATE] was tested. Which IC50 (Glutamate NMDA receptor [1]) did it give?
The IC50 was greater than 100 µM.

What does the source list for `CN(CCP(=O)(O)O)c1c(N)c(=O)c1=O`?
Inhibition (Mus musculus [9]): 50%; IC50 (Glutamate NMDA receptor [8]): 1 µM

With `O=C(O)C1CN(CCCP(=O)(O)O)CCN1` (stereo not drawn) as the compound, how does the IC50 (Glutamate NMDA receptor [10]) read?
The IC50 was 45 µM.

Which results are given for `Nc1c(NCP(=O)(O)O)c(=O)c1=O`?
ED50 (Mus musculus [6]): > 100 mg/kg; IC50 (Glutamate NMDA receptor [8]): > 10 µM

For `C=CCN(CC(=O)O)c1c(N)c(=O)c1=O`, which IC50 [11] is on record?
Its IC50 is greater than 100 µM.

And the IC50 [3]?
The IC50 was greater than 100 µM.

And the IC50 (Glutamate NMDA receptor [1])?
The IC50 was 10 µM.

With `C=C(C)CN(CC(=O)O)c1c(N)c(=O)c1=O` as the compound, how does the IC50 [2] read?
Its IC50 is greater than 100 µM.

What about the IC50 [3] of the same compound?
The IC50 was greater than 100 µM.

What about the inhibition [12] of the same compound?
Its inhibition is 46%.

How did the IC50 [2] turn out when `Nc1c(NCC(=O)O)c(=O)c1=O` was run?
The IC50 was greater than 100 µM.

And the IC50 [3]?
The IC50 was greater than 100 µM.

Which IC50 (Glutamate NMDA receptor [1]) does the source give for `CCOC(=O)C/N=c1\c(O)c(O)c1=N` here?
The IC50 was 190 µM.

How did the IC50 (Rattus norvegicus) turn out when `Nc1c(NCCC(=O)O)c(=O)c1=O` was run?
The IC50 was 941 µM.
